# Bioassay records (PubChem BioAssay)
# KCNQ1 inh = blocks the human KCNQ1 potassium channel; CHO-K1 KCNQ1, FluxOR thallium flux fluorescence; active compounds read high; B-score at 10 µM; 1.3% of 310,000 active; P51787; AID 2642;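 active = compounds whose thallium flux B-score, printed positive for inhibition, exceeds three library SD while starting fluorescence stays within three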;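 also: channel opened by potassium depolarization with thallium stimulus after 20 min compound exposure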
# KCNK3 inh = human KCNK3 channel inhibition, primary screen. CHO-KCNK3 thallium flux, FluxOR fluorescence; active compounds read low. 0.84% of 340,000 active. O14649. B-score at 10 µM;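 active = B-score under library mean minus 4 SD, starting fluorescence ratio at most library mean plus 5 SD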;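 also: more negative B-score means stronger inhibition of thallium flux through KCNK3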
# hERG protect = shields human hERG channel from block by proarrhythmic agents; CHO-hERG, FluxOR thallium flux, dofetilide IC70 present; activation (rescue from dofetilide block), less the hit threshold, % at 10 µM; 0.51% of 310,000 active; AID 1511;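 active = activation above the mean of controls blocked by dofetilide plus 5 SD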;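 also: thallium influx through hERG after potassium depolarization seen as dye fluorescence rise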
# KCNK9 block = human KCNK9 channel inhibition. 1.2% of 310,000 active. B-score at 10 µM. HEK293 KCNK9, FluxOR thallium flux fluorescence; active compounds read low. Q9NPC2;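 active = ratio B-score over 3 SD below the library mean, with starting fluorescence within 5 SD of its mean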;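 also: negative B-score means less thallium flux so channel inhibition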
# Target sequence (Q9NPC2 whole entry, looked up): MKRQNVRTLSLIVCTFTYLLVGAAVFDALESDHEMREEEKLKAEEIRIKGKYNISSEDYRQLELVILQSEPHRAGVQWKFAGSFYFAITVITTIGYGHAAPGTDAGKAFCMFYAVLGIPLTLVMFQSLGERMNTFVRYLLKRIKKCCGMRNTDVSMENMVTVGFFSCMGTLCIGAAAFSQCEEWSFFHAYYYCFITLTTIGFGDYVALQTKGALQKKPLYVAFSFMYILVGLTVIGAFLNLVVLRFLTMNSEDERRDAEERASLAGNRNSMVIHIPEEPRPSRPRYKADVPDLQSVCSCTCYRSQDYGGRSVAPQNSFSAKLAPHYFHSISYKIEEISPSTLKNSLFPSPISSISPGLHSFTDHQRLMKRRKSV
# KCNQ1 pot = human KCNQ1 channel potentiation or activation; 0.35% of 310,000 active; B-score at 10 µM; P51787; CHO-K1 KCNQ1, thallium flux FluxOR fluorescence; active compounds read high;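 active = fluorescence ratio B-score, a plate-corrected score, at least three library SD, with initial intensity B-score within 5 SD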
#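 Assay system: CHO-K1 cells stably expressing KCNQ1. Medium: assay buffer for compound exposure, DMSO matched across wells. Timing: 37 °C overnight plating, 90-min dark dye load, 20-min compound pretreatment. Signal: kinetic FluxOR fluorescence, 10 s baseline plus 110 s post-stimulus.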
# KCNK9 block conf = human KCNK9 inhibitor confirmation. inhibition, % at 10 µM. HEK293 KCNK9 cells, FluxOR thallium flux fluorescence. 43% of 4,900 active. shares compounds with KCNK9 block. AID 492992;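 active = thallium signal inhibited by more than 5 SD of the compound-free buffer control wells, on both duplicate plates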;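 also: 0% = assay buffer control wells without compound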
# Kir2-1 spec = mouse Kir2.1 off-target activity of KCNK9 modulators; shares compounds with KCNK9 block; Kir2.1 cells, FluxOR thallium flux fluorescence; inhibition, % at 10 µM; 4% of 4,900 active;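 active = thallium signal drop more than 5 SD beyond the mean of the no-compound control wells, seen in both duplicate plates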;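 also: signal is fluorescence rise after thallium addition divided by baseline fluorescence; plate controls were assay buffer only for no effect and full block by chlorpromazine control for full effect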
# HEK293 Tl ctr = non-induced cell nonspecific activity of KCNK9 modulators; inhibition, % at 10 µM; AID 492997; 40% of 4,900 active; shares compounds with KCNK9 block; non-induced KCNK9-HEK293, FluxOR thallium flux;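 active = thallium signal drop beyond 5 SD of the untreated control mean, on both duplicate plates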;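 also: plate controls were buffer only IC0 wells for no effect and SID17386958 at its maximal inhibitory level for full effect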
# Active calls of the source: *; i = inactive; . = no result shown. Hits are enriched below; roughly 3.1% of the tested compounds scored in any of these assays.
SMILES,KCNQ1 inh,KCNK3 inh,hERG protect,KCNK9 block,KCNQ1 pot,KCNK9 block conf,Kir2-1 spec,HEK293 Tl ctr
O=C(Nc1nccs1)C1CCN(S(=O)(=O)c2c(Cl)cccc2Cl)CC1,i,i,-8,-16*,i,i,i,i
O=c1oc2ccccc2c(O)c1Cc1cc(Cl)c2cccnc2c1O,i,i,-5,i,i,i,i,i
COc1cccc(CN(C)C(=O)c2cc(COc3c(F)cccc3F)on2)c1,i,i,-10,i,i,i,i,i
CN(C)/C=C(/C#N)C(=O)c1cccc(Oc2ccc(C(C)(C)C)cc2)c1,i,i,-11,i,i,i,i,42%*
Fc1ccc(N=c2ssnc2Cl)c(F)c1,i,i,-13,i,i,i,i,i
Cc1ccc(-c2csc(NC(=O)c3ccc(-c4ccccc4)cc3)n2)o1,i,i,-15,-9.7*,i,i,i,i
COc1ccccc1NC1=C(Cl)C(=O)N(C2CCCCC2)C1=O,i,i,-16,-8.5*,i,58%*,i,29%*
O=C(CN(Cc1ccccc1)C(=O)c1ccco1)NCc1ccc(F)cc1,i,i,-6,i,i,.,.,.
COc1cccc(CN2CCN(Cc3cccc(Br)c3)CC2)c1OC,i,i,-8,i,i,i,i,i
CN(C(=S)Nc1ccc(Oc2ccccc2)cc1)C1CCCCC1,i,i,-7,i,i,i,i,i
COCCN1Cc2cccc(C(=O)Nc3ccc(-c4nc5ccccc5[nH]4)cc3)c2C1=O,i,i,-6,i,i,.,.,.
O=C(Nc1ccncc1)C1(c2ccccc2)CCCC1,i,i,1,i,i,.,.,.
O=C(Nc1cccc(F)c1)C1CCN(C(=O)c2ccc(Br)cc2)CC1,i,i,-14,i,i,i,i,i
CCOc1ccc(CN(C)Cc2cc(=O)oc3cc(C)c(Cl)cc23)cc1,i,i,-2,i,i,.,.,.
Cn1c(=O)[nH]c(=O)c2c1[nH]c(=S)n2CCCc1ccccc1,i,i,-2,i,i,i,i,28%*
C=CCOn1c(=O)c(-c2ccc(OC)cc2)[n+]([O-])c2ccccc21,i,i,-7,i,i,.,.,.
CCc1ccc(NC(=S)N(CCN2CCCCC2)Cc2ccco2)cc1,i,i,-12,-8.8*,i,41%*,i,40%*
CC(NC(=S)NC(=O)c1ccccc1)c1ccccc1 (centres undefined),i,i,-5,i,i,i,i,i
CC(C)OC(=O)CN1CCN(C2c3ccccc3-c3ccccc32)CC1,i,i,-6,i,i,i,i,i
CCc1c(C2(O)CCCCC2)[nH]c2cnccc12,.,i,.,.,.,.,.,.
O=C(Nc1ccc(Nc2ccncc2)cc1)c1ccc([N+](=O)[O-])cc1,i,i,-15,i,i,.,.,.
CC(C)Oc1ccc(CN2CCCC(CO)(Cc3ccccc3)C2)cc1CO (centres undefined),i,i,-6,i,i,.,.,.
Nc1nnc(-c2ccc(Cl)c([N+](=O)[O-])c2)s1,i,i,-17,i,i,.,.,.
CCCCN(CC)c1nc(N)c(C#N)c(CC#N)c1C#N,i,i,-7,-11*,i,33%*,i,32%*
